Reference: publication PMC7689742 (Clinical Pharmacology and Therapeutics, 2020)
≈ marks a conversion by molar mass, not a printed value. Where “and” joins values, the source holds several entries; their conditions need not be identical. Equal values may be shown once. Read-outs that look alike come from different tables or passages of the source.

Key:
[1] = 1:1 complex with HP‐β‐CD; cited from earlier work
[2] = Determination of the binding constant; assay type: physicochemical; settings: for k complex (M^−1) / k complex: 1:1 complex with HP‐β‐CD, source Internal data
[3] = Determination of the binding constant; assay type: physicochemical; settings: aqueous, 48 hours, ambient
Summary of the method: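 Excess test compound was added to sealed glass vials of aqueous α-cyclodextrin or HP-β-CD at several concentrations. Vials were shaken 48 h at ambient conditions to equilibrate, then centrifuge-filtered to remove solids. Dissolved compound was quantified by HPLC with diode array detection. k_complex = [complex]/([intrinsic solubility]·[free cyclodextrin]).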

GastroPlus human model = settings: for clearance: both, human, plasma, oral
MDCK cell monolayer = assay: Permeability across an MDCK cell monolayer; assay type: in vitro ADME, canine; settings: HP‐β‐CD:fenebrutinib molar ratio 1.56 (266 mg HP‐β‐CD)
Summary of the method: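 MDCK cells with canine Mdr1 knocked out by CRISPR-Cas9 were grown 5 days on 1 µm pore polyester inserts. Monolayers were equilibrated 20 min at 37°C in HBSS with 10 mM Hepes, pH 7.4. Donor held 20 µM test compound, 50 µM lucifer yellow and 0–20% w/v HP-β-CD. Apical-to-basolateral receivers were sampled at 30, 60 and 90 min. Quantitation was by LC-MS/MS; Papp = (dQ/dt)/(A·C0).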

[4] = Itraconazole clinical DDI study, fenebrutinib PK in healthy subjects; assay type: in vivo, human
Summary of the method: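 Single oral 100 mg test-compound dose on Day 1; after a 3-day washout, inhibitor 200 mg oral solution once daily Days 4–9, with co-dosed 100 mg test compound Day 10 and one more inhibitor dose Day 11. Overnight fast, 240 mL water, food withheld 4 h post-dose. Plasma sampled predose to 48 h on Days 1 and 10. Mixed-model least-squares means, 90% CI of difference.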

[5] = Physiochemical properties used for fenebrutinib
[6] = Pharmacokinetic study in pentagastrin‐pretreated dogs with or without HP‐β‐CD; assay type: in vivo, dog; settings: for AUC 0‐∞ / Fenebrutinib recovered in feces / Cmax / Tmax: 100 mg tablets; for Cmax / Tmax: male, beagle, dog, plasma, po, 100 mg
Summary of the method: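 Fasted male beagles got intramuscular pentagastrin at 6 µg/kg about 30 min before dosing. They then had oral gavage of pH 2 water (control) or HP-β-CD in pH 2 water (0.8, 2 or 8 g total), each plus water to 250 mL, followed by two 50 mg tablets (n = 4/group). Plasma was sampled 5 min–24 h and assayed by LC-MS/MS (LLOQ 1.02 ng/mL). Cumulative fecal recovery was measured. Groups were compared by one-way ANOVA with Bonferroni's test.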

[7] = dog model, from intravenous PK data
[8] = two‐compartment model fit to control group
[9] = both, human, plasma, po, 100 mg

CC[C@@]1(O)C(=O)OCc2c1cc1n(c2=O)Cc2cc3ccccc3nc2-1 [Camptothecin]
k complex [1]: 184 M⁻¹

C[C@H]1O[C@@H](O[C@H]2[C@@H](O)C[C@H](O[C@H]3[C@@H](O)C[C@H](O[C@H]4CC[C@@]5(C)[C@H](CC[C@@H]6[C@@H]5C[C@@H](O)[C@]5(C)[C@@H](C7=CC(=O)OC7)CC[C@]65O)C4)O[C@@H]3C)O[C@@H]2C)C[C@H](O)[C@@H]1O [Digoxin]
k complex (M^−1) [1]: 6,800 M^−1

C[C@]12CC[C@@H]3c4ccc(O)cc4CC[C@H]3[C@@H]1CC[C@@H]2O [Estradiol]
k complex (M^−1) [1]: 38,600 M^−1

Clc1ccc(COC(Cn2ccnc2)c2ccc(Cl)cc2Cl)cc1 (stereo not drawn) [Econazole]
k complex [1]: 180 M⁻¹

Cc1ccc(-c2cc(C(F)(F)F)nn2-c2ccc(S(N)(=O)=O)cc2)cc1 [Celecoxib]
k complex (M^−1) [2]: 3,000 M^−1

Clc1ccc(COC(Cn2ccnc2)c2ccc(Cl)cc2Cl)c(Cl)c1 (stereo not drawn) [Miconazole]
k complex [1]: 260 M⁻¹

C[C@H]1CN(C2COC2)CCN1c1ccc(Nc2cc(-c3ccnc(N4CCn5c(cc6c5CC(C)(C)C6)C4=O)c3CO)cn(C)c2=O)nc1 [Fenebrutinib]
transfer rate constant from the central to peripheral compartment (GastroPlus dog model; [7]): 0.08 h⁻¹
transfer rate constant from the peripheral to central compartment (GastroPlus dog model; [7]): 0.2 h⁻¹
clearance (GastroPlus dog model; dog, plasma, iv): 6 mL/min/kg
k complex with α‐CD [3]: 4,000 M^−1
clearance (GastroPlus human model): 19.2 mL/min/kg
clearance (GastroPlus human model; 100 mg): 35 mL/min/kg
reduction of systemic clearance in the presence of itraconazole (GastroPlus human model; residual method on elimination phases): approximately 45%
transfer rate constant from the central to peripheral compartment (GastroPlus human model; [8]): 0.5 h⁻¹
transfer rate constant from the peripheral to central compartment (GastroPlus human model; [8]): 0.19 h⁻¹
reduction in P app (MDCK cell monolayer): ~2 fold
AUC0–24h ([4]; 100 mg fenebrutinib oral alone, healthy subjects): 1.11 ± 0.359 µg/h/mL
AUC0–24h ([4]; 100 mg fenebrutinib with 200 mg itraconazole oral solution (steady state)): 2.45 ± 0.588 µg/h/mL
Cmax [4, 9]: 221 ± 82.5 ng/mL
Tmax [4, 9]: 1.56 ± 0.629 h
half-life [4, 9]: 8.26 ± 2.33 h
particle size distribution median diameter (D50) [5]: 12 µm
solubility ([5]; pH 2.3): 36000 µg/mL (≈ 54200 µM)
solubility ([5]; pH 6.5, fassif): 9 µg/mL (≈ 13.5 µM)
solubility ([5]; pH 7.8, aqueous buffer): 0.1 µg/mL (≈ 0.15 µM)
AUC 0‐∞ ([6]; HP‐β‐CD 0 g): 28.9 ± 6.98 µg/h/mL
Fenebrutinib recovered in feces ([6]; HP‐β‐CD 0 g): 3.48 ± 0.681 mg
AUC 0‐∞ ([6]; HP‐β‐CD 0.8 g): 17.4 ± 6.92 µg/h/mL
Fenebrutinib recovered in feces ([6]; HP‐β‐CD 0.8 g): 11.2 ± 2.39 mg
AUC 0‐∞ ([6]; HP‐β‐CD 2 g): 8.38 ± 1.94 µg/h/mL
Fenebrutinib recovered in feces ([6]; HP‐β‐CD 2 g): 15.6 ± 8.99 mg
AUC 0‐∞ ([6]; HP‐β‐CD 8 g): 4.46 ± 2.07 µg/h/mL
Fenebrutinib recovered in feces ([6]; HP‐β‐CD 8 g): 22.7 ± 7.76 mg
increase of recovery in feces vs control ([6]; HP‐β‐CD 0.8 g): ~3 fold
AUC decrease vs control ([6]; HP‐β‐CD 2 g): ~3.5 fold
Cmax decrease vs control ([6]; HP‐β‐CD 2 g): ~3.5 fold
increase of recovery in feces vs control ([6]; HP‐β‐CD 2 g): ~4.5 fold
AUC decrease vs control ([6]; HP‐β‐CD 8 g): about 7 fold
increase of recovery in feces vs control ([6]; HP‐β‐CD 8 g): about 6.5 fold
Cmax ([6]; HP‐β‐CD 0 g): 3940 ± 225 ng/mL
Cmax ([6]; HP‐β‐CD 0.8 g): 2090 ± 243 ng/mL
Cmax ([6]; HP‐β‐CD 2 g): 1110 ± 142 ng/mL
Cmax ([6]; HP‐β‐CD 8 g): 447 ± 204 ng/mL
Tmax ([6]; HP‐β‐CD 0 g): 0.875 ± 0.25 h
Tmax ([6]; HP‐β‐CD 0.8 g): 1.38 ± 1.11 h
Tmax ([6]; HP‐β‐CD 2 g): 2 ± 1.15 h
Tmax ([6]; HP‐β‐CD 8 g): 3 h
k complex (M^−1) [2]: 200,000 M^−1
k complex with HP‐β‐CD ([2]; aqueous, 48 hours, ambient): 2 × 10^5 M^−1 and ~ 2 × 10^5 M^−1

Cc1nnc2n1-c1ccc(Cl)cc1C(c1ccccc1)=NC2 [Alprazolam]
k complex [1]: 250 M⁻¹

Cc1nnc2n1-c1ccc(Cl)cc1C(c1ccccc1Cl)=NC2 [Triazolam]
k complex [1]: 200 M⁻¹

CN1C(=O)CN=C(c2ccccc2F)c2cc([N+](=O)[O-])ccc21 [Flunitrazepam]
k complex (M^−1) [1]: 1,100 M^−1

C[C@]12C=CC(=O)C=C1CC[C@@H]1[C@@H]2[C@@H](O)C[C@@]2(C)[C@H]1CC[C@]2(O)C(=O)CO [Prednisolone]
k complex [1]: 958 M⁻¹

C[C@]12CCC(=O)C=C1CC[C@@H]1[C@@H]2[C@@H](O)C[C@@]2(C)[C@H]1CC[C@]2(O)C(=O)CO [Hydrocortisone]
k complex (M^−1) [1]: 1,900 M^−1

Cc1cc(NS(=O)(=O)c2ccc(N)cc2)no1 [Sulfamethoxazole]
k complex [1]: 360 M⁻¹

CN1C(=O)CN=C(c2ccccc2)c2cc(Cl)ccc21 [Diazepam]
k complex [1]: 184 M⁻¹

COc1ccc2cc([C@H](C)C(=O)O)ccc2c1 [Naproxen]
k complex [1]: 780 M⁻¹

O=C(O)c1cc(-c2ccc(F)cc2F)ccc1O [Diflunisal]
k complex (M^−1) [2]: 1,600 M^−1

Nc1ccc(S(=O)(=O)Nc2nccs2)cc1 [Sulfathiazole]
k complex [2]: 450 M⁻¹

CS(=O)(=O)c1ccc(C2=C(c3ccccc3)C(=O)OC2)cc1 [Rofecoxib]
k complex [2]: 190 M⁻¹

CC/C(=C(/CC)c1ccc(O)cc1)c1ccc(O)cc1 [Diethylstilbestrol]
k complex (M^−1) [1]: 59,200 M^−1

CCn1cc(C(=O)O)c(=O)c2cc(F)c(N3CCNCC3)cc21 [Norfloxacin]
k complex [2]: 5 M⁻¹

CC(=O)Nc1nnc(S(N)(=O)=O)s1 [Acetazolamide]
k complex [1]: 85 M⁻¹
